Measurements published in ChEMBL document CHEMBL1144743, “Identification of prostaglandin D2 receptor antagonists based on a tetrahydropyridoindole scaffold” (Bioorg Med Chem Lett, 2008).

Legend:
[1] = Binding affinity to human recombinant PGD2 receptor subtype 1 by radioligand competition binding assay
Summary of the method: (§1)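 Radioligand competition binding on recombinant human receptors, DP1 or thromboxane TP receptor; Ki values reported.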

[2] = target: T1, Thromboxane A2 receptor (Homo sapiens, UniProt P21731); assay: Binding affinity to human recombinant TP receptor by radioligand competition binding assay; summary of the method: as §1
T1 sequence (P21731 whole entry): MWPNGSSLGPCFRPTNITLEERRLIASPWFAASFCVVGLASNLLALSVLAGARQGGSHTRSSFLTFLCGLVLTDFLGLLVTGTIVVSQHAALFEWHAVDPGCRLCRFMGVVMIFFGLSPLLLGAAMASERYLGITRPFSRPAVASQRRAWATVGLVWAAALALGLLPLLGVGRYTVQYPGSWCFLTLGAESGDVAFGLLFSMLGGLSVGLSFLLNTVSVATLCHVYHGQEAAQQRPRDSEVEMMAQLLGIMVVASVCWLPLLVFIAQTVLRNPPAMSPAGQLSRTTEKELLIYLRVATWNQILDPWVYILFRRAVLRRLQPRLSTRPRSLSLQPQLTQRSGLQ

[3] = Antagonist activity at PGD2 subtype 1 in human platelet rich plasma assessed as inhibition of PGD2-induced accumulation of cAMP; assay type: functional
Summary of the method: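 Blood from normal human volunteers; PRP prepared by centrifugation at 150g for 15 min. IBMX added (2 mM final) to block cAMP degradation. PRP samples preincubated 10 min at 37 °C with increasing compound concentrations in DMSO before PGD2 challenge. Reaction stopped with ethanol to lyse cells and extract cAMP. IC50 reported.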

[4] = target: Prostaglandin E2 receptor EP2 subtype (Homo sapiens, UniProt P43116); assay: Binding affinity to EP2 receptor
[5] = target: T2, Prostaglandin E2 receptor EP3 subtype (Homo sapiens, UniProt P43115); assay: Binding affinity to EP3 receptor
T2 sequence (P43115 whole entry): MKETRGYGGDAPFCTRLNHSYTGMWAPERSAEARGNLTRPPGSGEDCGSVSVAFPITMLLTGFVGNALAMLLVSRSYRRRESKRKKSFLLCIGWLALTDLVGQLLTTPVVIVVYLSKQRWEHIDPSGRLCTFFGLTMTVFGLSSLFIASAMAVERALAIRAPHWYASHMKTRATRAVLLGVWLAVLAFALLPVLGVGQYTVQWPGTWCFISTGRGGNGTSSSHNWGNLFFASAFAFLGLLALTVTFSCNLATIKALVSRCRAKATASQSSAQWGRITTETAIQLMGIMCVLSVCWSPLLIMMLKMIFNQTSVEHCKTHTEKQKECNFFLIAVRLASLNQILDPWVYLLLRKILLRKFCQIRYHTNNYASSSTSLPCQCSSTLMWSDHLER

[6] = target: T3, Prostaglandin E2 receptor EP1 subtype (Homo sapiens, UniProt P34995); assay: Binding affinity to EP1 receptor
T3 sequence (P34995 whole entry): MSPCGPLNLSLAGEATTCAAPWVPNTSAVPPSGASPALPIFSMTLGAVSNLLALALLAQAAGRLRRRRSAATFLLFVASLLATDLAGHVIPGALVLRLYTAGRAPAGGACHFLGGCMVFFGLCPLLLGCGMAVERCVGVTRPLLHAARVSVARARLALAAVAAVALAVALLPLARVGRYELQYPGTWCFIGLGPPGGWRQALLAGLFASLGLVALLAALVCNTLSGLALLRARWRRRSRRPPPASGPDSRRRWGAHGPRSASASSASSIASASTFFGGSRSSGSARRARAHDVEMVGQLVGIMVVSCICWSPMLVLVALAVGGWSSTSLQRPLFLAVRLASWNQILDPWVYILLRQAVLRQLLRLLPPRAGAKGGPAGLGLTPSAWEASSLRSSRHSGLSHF

[7] = target: Prostacyclin receptor (Homo sapiens, UniProt P43119); assay: Binding affinity to IP receptor
[8] = target: Prostaglandin E2 receptor EP4 subtype (Homo sapiens, UniProt P35408); assay: Binding affinity to EP4 receptor
[9] = target: Prostaglandin F2-alpha receptor (Homo sapiens, UniProt P43088); assay: Binding affinity to FP receptor
[10] = Bioavailability in rat; assay type: ADME, organism-based; conditions: in vivo
[11] = Half life in rat; assay type: ADME, organism-based; conditions: in vivo
[12] = target: T4, Prostaglandin D2 receptor 2 (Homo sapiens, UniProt Q9Y5Y4); assay: Binding affinity to CRTH2 receptor
T4 sequence (Q9Y5Y4 whole entry): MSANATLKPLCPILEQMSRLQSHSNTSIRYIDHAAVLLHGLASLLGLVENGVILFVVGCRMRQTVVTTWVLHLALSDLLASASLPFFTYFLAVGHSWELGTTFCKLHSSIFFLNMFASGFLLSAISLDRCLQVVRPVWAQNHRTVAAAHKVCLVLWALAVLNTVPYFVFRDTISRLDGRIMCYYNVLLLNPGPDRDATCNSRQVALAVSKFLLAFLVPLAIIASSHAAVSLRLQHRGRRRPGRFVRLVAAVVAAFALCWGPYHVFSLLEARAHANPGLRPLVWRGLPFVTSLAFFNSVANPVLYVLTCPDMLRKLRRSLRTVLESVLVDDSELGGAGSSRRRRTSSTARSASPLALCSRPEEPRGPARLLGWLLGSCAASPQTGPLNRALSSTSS

Sequence of Prostaglandin E2 receptor EP2 subtype (P43116 whole entry): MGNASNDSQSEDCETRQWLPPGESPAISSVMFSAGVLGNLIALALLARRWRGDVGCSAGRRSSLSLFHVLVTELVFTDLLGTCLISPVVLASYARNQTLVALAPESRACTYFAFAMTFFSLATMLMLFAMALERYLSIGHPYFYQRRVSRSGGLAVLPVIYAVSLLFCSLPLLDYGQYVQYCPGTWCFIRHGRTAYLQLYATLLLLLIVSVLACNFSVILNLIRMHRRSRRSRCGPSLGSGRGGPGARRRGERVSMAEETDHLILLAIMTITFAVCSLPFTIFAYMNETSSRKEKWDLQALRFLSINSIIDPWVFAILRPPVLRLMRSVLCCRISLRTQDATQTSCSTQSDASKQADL
Sequence of Prostaglandin E2 receptor EP4 subtype (P35408 whole entry): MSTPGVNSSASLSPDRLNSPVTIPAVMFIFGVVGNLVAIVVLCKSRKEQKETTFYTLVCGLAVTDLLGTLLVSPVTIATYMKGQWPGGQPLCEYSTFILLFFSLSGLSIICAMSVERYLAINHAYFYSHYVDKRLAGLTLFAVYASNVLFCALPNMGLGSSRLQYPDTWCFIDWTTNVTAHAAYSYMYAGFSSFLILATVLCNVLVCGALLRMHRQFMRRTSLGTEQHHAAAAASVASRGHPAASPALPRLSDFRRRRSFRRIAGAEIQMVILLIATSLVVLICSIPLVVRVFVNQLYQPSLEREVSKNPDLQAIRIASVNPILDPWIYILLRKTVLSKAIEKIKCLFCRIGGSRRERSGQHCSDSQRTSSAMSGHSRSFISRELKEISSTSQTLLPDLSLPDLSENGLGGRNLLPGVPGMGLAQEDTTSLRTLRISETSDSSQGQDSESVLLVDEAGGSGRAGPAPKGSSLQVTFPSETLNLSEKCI
Sequence of Prostaglandin F2-alpha receptor (P43088 whole entry): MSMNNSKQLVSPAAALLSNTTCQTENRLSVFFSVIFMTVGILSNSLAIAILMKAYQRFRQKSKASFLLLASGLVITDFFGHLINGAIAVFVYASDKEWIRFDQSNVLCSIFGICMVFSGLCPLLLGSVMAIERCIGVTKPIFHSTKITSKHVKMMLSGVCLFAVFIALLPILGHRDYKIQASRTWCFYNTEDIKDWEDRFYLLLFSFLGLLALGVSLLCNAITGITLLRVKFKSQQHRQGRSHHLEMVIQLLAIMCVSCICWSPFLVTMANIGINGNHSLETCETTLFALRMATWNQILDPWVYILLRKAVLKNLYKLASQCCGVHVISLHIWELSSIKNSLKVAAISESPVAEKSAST
Sequence of Prostacyclin receptor (P43119 whole entry): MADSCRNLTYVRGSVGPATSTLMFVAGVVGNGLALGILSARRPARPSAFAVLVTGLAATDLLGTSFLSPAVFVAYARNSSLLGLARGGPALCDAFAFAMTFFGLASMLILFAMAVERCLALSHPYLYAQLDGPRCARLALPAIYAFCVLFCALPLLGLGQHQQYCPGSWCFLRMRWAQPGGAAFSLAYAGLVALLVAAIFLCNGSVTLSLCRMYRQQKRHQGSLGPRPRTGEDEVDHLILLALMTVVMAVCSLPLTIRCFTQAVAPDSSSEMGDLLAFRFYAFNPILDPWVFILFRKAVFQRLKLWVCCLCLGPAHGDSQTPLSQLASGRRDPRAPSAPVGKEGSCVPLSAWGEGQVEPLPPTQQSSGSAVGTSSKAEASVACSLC

SMILES	Ki [1]	Ki [2]	IC50 [3]	also measured
CC(C)C(O)c1cc(F)cc2c1c(Sc1ccc(Cl)cc1)c1n2CCC1CC(=O)O (stereo not given)	7.9 nM	484 nM	509 nM	
CCC(CC)c1cc(F)cc2c1c(Sc1ccc(Cl)cc1)c1n2CCC1CC(=O)O (stereo not given)	8.1 nM	363 nM	21.6 nM	
CS(=O)(=O)c1cc(F)cc2c1c(Sc1ccc(Cl)cc1F)c1n2CCC1CC(=O)O (stereo not given)	3.5 nM	198 nM	32.1 nM	
CS(=O)(=O)c1cc(F)cc2c1c(C(=O)c1ccc(Cl)cc1)c1n2CCC[C@H]1CC(=O)O	36 nM	7150 nM		Ki [4]: > 29200 nM; Ki [5]: > 21400 nM; Ki [6]: 2170 nM; Ki [7]: > 22500 nM; Ki [8]: > 16100 nM; Ki [9]: > 24800 nM
O=C(O)CC1CCn2c1c(Sc1ccc(Cl)cc1)c1ccc(F)cc12 (stereo not given)	132 nM	17 nM		
CS(=O)(=O)c1cc(F)cc2c1c(Cc1ccc(Cl)cc1)c1n2CCC1CC(=O)O (stereo not given)	0.5 nM	11.7 nM	4.7 nM	
CC(=O)c1cc(F)cc2c1c(Sc1ccc(Cl)cc1)c1n2CCC1CC(=O)O (stereo not given)	3.6 nM	674 nM	101 nM	
CS(=O)(=O)c1cc(F)cc2c1c(C(=O)c1ccc(Cl)cc1)c1n2CCCC1CC(=O)O (stereo not given)	3 nM	513 nM	4.6 nM	bioavailability [10]: 100%; half-life [11]: 4.4 h
CCS(=O)(=O)c1cc(F)cc2c1c(Sc1ccc(Cl)cc1)c1n2CCC1CC(=O)O (stereo not given)	2.3 nM	250 nM	34 nM	
CS(=O)(=O)c1cc(F)cc2c1c(-c1cccc(-c3ccccc3)c1)c1n2CCC1CC(=O)O (stereo not given)	1.7 nM	310 nM	31.6 nM	
CSC(C)c1cc(F)cc2c1c(Sc1ccc(Cl)cc1)c1n2CCC1CC(=O)O (stereo not given)	1.6 nM	27.5 nM	4.1 nM	
CC(O)c1cc(F)cc2c1c(Sc1ccc(Cl)cc1)c1n2CCC1CC(=O)O (stereo not given)	2.5 nM	273 nM	56 nM	
CCC(OC)c1cc(F)cc2c1c(Sc1ccc(Cl)cc1)c1n2CCC1CC(=O)O (stereo not given)	1.1 nM	200 nM	6.7 nM	
CC(C)c1cc(F)cc2c1c(Sc1ccc(Cl)cc1)c1n2CCC1CC(=O)O (stereo not given)	2.4 nM	46 nM	8.6 nM	
CS(=O)(=O)c1cc(F)cc2c1c(Sc1ccc(C(F)(F)F)cc1)c1n2CCC1CC(=O)O (stereo not given)	1.8 nM	286 nM	29.2 nM	
CS(=O)(=O)c1cc(F)cc2c1c(Sc1ccc3ccccc3c1)c1n2CCC1CC(=O)O (stereo not given)	1.2 nM	583 nM	40 nM	
CS(=O)(=O)c1cc(F)cc2c1c(C(=O)c1ccc(Cl)cc1)c1n2CCCCC1CC(=O)O (stereo not given)	1.4 nM	675 nM	5.2 nM	
CC(c1ccc(Cl)cc1)c1c2n(c3cc(F)cc(S(C)(=O)=O)c13)CCC2CC(=O)O (stereo not given)	14.7 nM	3190 nM		
O=C(O)CC1CCn2c1c(Sc1ccc(Cl)cc1)c1c(C3CC3)cc(F)cc12 (stereo not given)	5.7 nM	136 nM		
O=C(O)CC1CCn2c1c(Sc1ccc(Cl)cc1)c1c(Br)cc(F)cc12 (stereo not given)	7.7 nM	17 nM		
CS(=O)(=O)c1cc(F)cc2c1c(C(=O)c1ccc(Cl)cc1)c1n2CCC[C@@H]1CC(=O)O	1 nM	168 nM	4.6 nM	Ki [12]: 19200 nM; Ki [4]: 3400 nM; Ki [5]: 5060 nM; Ki [6]: 142 nM; Ki [7]: > 21200 nM; Ki [8]: > 16500 nM; Ki [9]: 21100 nM
CS(=O)(=O)c1cc(F)cc2c1c(Sc1ccc(Cl)cc1)c1n2CCC1CC(=O)O (stereo not given)	1.3 nM	226 nM	10.4 nM	
CS(=O)(=O)c1cc(F)cc2c1c(CCc1ccc(Cl)cc1)c1n2CCC1CC(=O)O (stereo not given)	18.9 nM	219 nM		
CS(=O)(=O)c1cc(F)cc2c1c(C(=O)c1ccc(Cl)cc1)c1n2CCC1CC(=O)O (stereo not given)	6.9 nM	6970 nM		
